Data published in ChEMBL document CHEMBL2021780, “Antineoplastic agents. 548. Synthesis of iodo- and diiodocombstatin phosphate prodrugs” (J Nat Prod, 2012).
In brackets after ≈: the same amount, converted by molar mass. Activity calls are given as the source filed them. The rule behind the calls is not given here.

Assays:
[1] = test system: P388; test: Growth inhibition of mouse P388 cells after 48 hrs by Z1 Beckman/Coulter particle counter analysis; format: functional; conditions: P388, 48 h, read-out: ED50 (the source's name)
In short: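 Mouse P388 leukemia cells were incubated 24 h in 10% horse serum/Fisher medium, then exposed 48 h to serial compound dilutions. ED50 was calculated from cell counts on a Coulter Z1 particle counter.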

[2] = test system: BXPC-3; test: Growth inhibition of human BxPC3 cells after 48 hrs by sulforhodamine B assay; format: functional; conditions: BXPC-3, 48 h
In short: (§1)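 NCI sulforhodamine B assay. Cells were seeded in 5% FBS/RPMI-1640 and incubated 24 h. Serial compound dilutions were then added for 48 h. Cells were fixed with trichloroacetic acid, stained with SRB and read by microplate reader. GI50 is the concentration giving 50% reduction in net protein increase, calculated from optical density data.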

[3] = test system: MCF7; test: Growth inhibition of human MCF7 cells after 48 hrs by sulforhodamine B assay; format: functional; conditions: MCF7, 48 h; in short: as §1
[4] = test system: SF-268; test: Growth inhibition of human SF268 cells after 48 hrs by sulforhodamine B assay; format: functional; conditions: SF-268, 48 h; in short: as §1
[5] = test system: NCI-H460; test: Growth inhibition of human NCI-H460 cells after 48 hrs by sulforhodamine B assay; format: functional; conditions: NCI-H460, 48 h; in short: as §1
[6] = test system: KM-20L2; test: Growth inhibition of human KM20L2 cells after 48 hrs by sulforhodamine B assay; format: functional; conditions: KM-20L2, 48 h; in short: as §1
[7] = test system: DU-145; test: Growth inhibition of human DU145 cells after 48 hrs by sulforhodamine B assay; format: functional; conditions: DU-145, 48 h; in short: as §1
[8] = Growth inhibition of human KAT4 cells after 48 hrs by sulforhodamine B assay; format: functional; conditions: KAT-4, 48 h
[9] = test system: SW-1736; test: Growth inhibition of human SW1736 cells after 48 hrs by sulforhodamine B assay; format: functional; conditions: SW-1736, 48 h
[10] = test system: HUVEC; test: Antiangiogenic activity in HUVEC assessed as cell growth inhibition after 48 hrs by sulforhodamine B assay; format: functional, cell-based; conditions: Homo sapiens
In short: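 HUVECs were grown in EGM-2 medium and tested with the standard SRB growth assay following NCI Developmental Therapeutics Program Matrigel antiangiogenesis protocols. IC50 (concentration causing 50% inhibition) was calculated from plotted data.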

[11] = test system: HUVEC; test: Antiangiogenic activity in HUVEC assessed as reduction of cord length at 0.01 ug/ml after 24 hrs by matrigel assay relative to control; format: functional; conditions: Homo sapiens
In short: (§2)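 Commercial HUVECs grown in EGM-2 were seeded at 2 × 10⁵ cells/mL onto Matrigel, which had been polymerized 15 min at rt and then 30 min at 37 °C, per NCI DTP protocol. Compound was added and cells were incubated 24 h, then imaged by inverted microscopy. Cord length and junction number were scored against untreated control on a scale from − (none) to +++ (same as control), with ++ = 50% of control.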

[12] = test system: HUVEC; test: Antiangiogenic activity in HUVEC assessed as reduction of cord length at 0.001 ug/ml after 24 hrs by matrigel assay relative to control; format: functional; conditions: Homo sapiens; in short: as §2
[13] = test system: HUVEC; test: Antiangiogenic activity in HUVEC assessed as reduction of cord length at 0.0001 ug/ml after 24 hrs by matrigel assay relative to control; format: functional; conditions: Homo sapiens
In short: (§3)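 Matrigel was polymerised in wells (15 min rt, then 30 min 37 °C). HUVECs (2 × 10⁵ cells/mL) were added with compound and incubated 24 h, then imaged by inverted microscope. Cord length and junction number were scored semi-quantitatively versus untreated control (− none to +++ same as control).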

[14] = test system: HUVEC; test: Antiangiogenic activity in HUVEC assessed as reduction of number of junctions at 0.01 ug/ml after 24 hrs by matrigel assay relative to control; format: functional; conditions: Homo sapiens; in short: as §2
[15] = test system: HUVEC; test: Antiangiogenic activity in HUVEC assessed as reduction of number of junctions at 0.001 ug/ml after 24 hrs by matrigel assay relative to control; format: functional; conditions: Homo sapiens; in short: as §2
[16] = test system: HUVEC; test: Antiangiogenic activity in HUVEC assessed as reduction of number of junctions at 0.0001 ug/ml after 24 hrs by matrigel assay relative to control; format: functional; conditions: Homo sapiens; in short: as §3
[17] = test system: HUVEC; test: Antiangiogenic activity in HUVEC assessed as cell growth at 0.01 ug/ml after 24 hrs by sulforhodamine B assay relative to control; format: functional, Homo sapiens; conditions: Homo sapiens, HUVEC, 24 h; read-out: Activity
[18] = test system: HUVEC; test: Antiangiogenic activity in HUVEC assessed as cell growth at 0.001 ug/ml after 24 hrs by sulforhodamine B assay relative to control; format: functional, Homo sapiens; conditions: Homo sapiens, HUVEC, 24 h; read-out: Activity
[19] = test system: HUVEC; test: Antiangiogenic activity in HUVEC assessed as cell growth at 0.0001 ug/ml after 24 hrs by sulforhodamine B assay relative to control; format: functional, Homo sapiens; conditions: Homo sapiens, HUVEC, 24 h; read-out: Activity
[20] = test system: HUVEC; test: Antiangiogenic activity in HUVEC assessed as cell growth at 0.00001 ug/ml after 24 hrs by sulforhodamine B assay relative to control; format: functional; conditions: Homo sapiens, read-out: Activity
[21] = Inhibition of purified tubulin assembly after 20 mins
In short: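 Purified tubulin at 10 μM in 0.8 M monosodium glutamate (pH 6.6), 0.4 mM GTP and 4% (v/v) DMSO, with varying compound concentrations. Extent of assembly was measured after 20 min at 30 °C.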

[22] = Displacement of [3H]colchicine from tubulin at 1 uM after 10 mins
In short: (§4)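 [³H]colchicine binding: 1.0 μM tubulin with 5.0 μM [³H]colchicine and compound, incubated 10 min at 37 °C. The tubulin–colchicine complex was separated from unbound label by retention on DEAE-cellulose filters. Result is inhibition of radiolabel binding.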

[23] = Displacement of [3H]colchicine from tubulin at 10 uM after 10 mins; in short: as §4
[24] = test system: Micrococcus luteus; test: Antibacterial activity against Micrococcus luteus Presque Isle 456 by broth microdilution method; format: functional
In short: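 Broth microdilution per NCCLS bacterial (M7-A5) and yeast standards. Compounds were reconstituted in sterile DMSO and diluted in the appropriate medium just before testing. MIC is the lowest concentration giving complete inhibition of visible growth (optically clear). Assays were repeated on separate days.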

[25] = test system: HUVEC; test: Antiangiogenic activity in HUVEC assessed as reduction of cord length at 0.1 ug/ml after 24 hrs by matrigel assay relative to control; format: functional, cell-based; conditions: Homo sapiens; in short: as §2
[26] = test system: HUVEC; test: Antiangiogenic activity in HUVEC assessed as reduction of cord length at 1 ug/ml after 24 hrs by matrigel assay relative to control; format: functional, cell-based; conditions: Homo sapiens; in short: as §2
[27] = test system: HUVEC; test: Antiangiogenic activity in HUVEC assessed as reduction of number of junctions at 0.1 ug/ml after 24 hrs by matrigel assay relative to control; format: functional, cell-based; conditions: Homo sapiens; in short: as §2
[28] = test system: HUVEC; test: Antiangiogenic activity in HUVEC assessed as reduction of number of junctions at 1 ug/ml after 24 hrs by matrigel assay relative to control; format: functional, cell-based; conditions: Homo sapiens; in short: as §2
[29] = test system: Micrococcus luteus; test: Antibacterial activity against Micrococcus luteus assessed per disc; format: functional
[30] = test system: Neisseria gonorrhoeae; test: Antibacterial activity against Neisseria gonorrhoeae assessed per disc; format: functional
[31] = Displacement of [3H]colchicine from tubulin at 5 uM after 10 mins
In short: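 Purified tubulin 1.0 μM incubated with 5.0 μM [³H]colchicine and test compound for 10 min at 37 °C. Tubulin–colchicine complex retained on DEAE-cellulose filters to separate it from unbound label. Read-out is the percent inhibition of radiolabel binding.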

## COc1ccc(/C=C\c2cc(I)c(OC)c(I)c2)cc1O
[1]
  EC50: 2.8 ng/mL (≈ 5.51 nM)
[2]
  GI50: 38 ng/mL (≈ 74.8 nM)
[3]
  GI50: 2.7 ng/mL (≈ 5.31 nM)
[4]
  GI50: 3.6 ng/mL (≈ 7.09 nM)
[5]
  GI50: 3.4 ng/mL (≈ 6.69 nM)
[6]
  GI50: 150 ng/mL (≈ 295 nM)
[7]
  GI50: 2.1 ng/mL (≈ 4.13 nM)
[8]
  GI50: 39 ng/mL (≈ 76.8 nM)
[9]
  GI50: 1200 ng/mL (≈ 2360 nM)
[10]
  IC50: 0.28 ng/mL (≈ 0.551 nM)
[11]
  Activity: Active
[12]
  Activity: Active
[13]
  Activity: inactive
[14]
  Activity: Active
[15]
  Activity: Active
[16]
  Activity: inactive
[17]
  growth at 0.01 µg/mL: 4%
[18]
  growth at 0.001 µg/mL: 8%
[19]
  growth at 0.0001 µg/mL: 84%
[20]
  growth at 10 pg/mL: 87%
[21]
  IC50: 1500 nM
[22]
  inhibition: 95%
[23]
  inhibition: 100%
[24]
  MIC: 4000 ng/mL (≈ 7870 nM)

## COc1ccc(/C=C\c2cc(I)c(OC)c(I)c2)cc1OP(=O)(O)O
[12]
  Activity: inactive
[25]
  Activity: Active
[26]
  Activity: Active
[15]
  Activity: inactive
[27]
  Activity: Active
[28]
  Activity: Active

## COc1ccc(/C=C\c2cc(OC)c(OC)c(OC)c2)cc1O [COMBRETASTATIN A4]
[1]
  EC50: 0.3 ng/mL (≈ 0.948 nM)
[2]
  GI50: 390 ng/mL (≈ 1230 nM)
[4]
  GI50: < 1 ng/mL
[5]
  GI50: 0.6 ng/mL (≈ 1.9 nM)
[6]
  GI50: 61 ng/mL (≈ 193 nM)
[7]
  GI50: 0.8 ng/mL (≈ 2.53 nM)
[22]
  inhibition: 81%
[29]
  MIC: 25 µg
[30]
  MIC: 25 µg
[31]
  inhibition: 95%
